Test results from ChEMBL document CHEMBL1165950, “Design and synthesis of new potent anticancer pyrazoles with high FLT3 kinase inhibitory selectivity” (Bioorg Med Chem, 2010).

Columns and labels:
Format in all cases: functional
KM12 [1] = assay: Cytotoxicity against human KM12 cells assessed as cell growth at 100 nM after 48 hrs by sulforhodamine B assay; conditions: KM12, 48 h, read-out: Activity
SF-539 = assay: Cytotoxicity against human SF539 cells assessed as cell growth at 100 nM after 48 hrs by sulforhodamine B assay; conditions: SF-539, 48 h, read-out: Activity
SK-MEL-5 = assay: Cytotoxicity against human SK-MEL-5 cells assessed as cell growth at 100 nM after 48 hrs by sulforhodamine B assay; conditions: SK-MEL-5, 48 h, read-out: Activity
OVCAR-3 = assay: Cytotoxicity against human OVCAR-3 cells assessed as cell growth at 100 nM after 48 hrs by sulforhodamine B assay; conditions: OVCAR-3, 48 h, read-out: Activity
ACHN [2] = assay: Cytotoxicity against human ACHN cells assessed as cell growth at 100 nM after 48 hrs by sulforhodamine B assay; conditions: read-out: Activity
Outline: (§1)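 NCI-60 five-dose screen. Cells were grown in RPMI 1640 with 5% FBS and 2 mM L-glutamine, plated at 5000–40,000 cells/well and preincubated for 24 h. Time-zero plates were TCA-fixed. DMSO-solubilized drug was added at five concentrations (10-fold or ½-log serial dilutions) for 48 h at 37 °C, 5% CO2. Cells were TCA-fixed, stained with 0.4% SRB and read at 515 nm. Percent growth used time-zero, control and test absorbances.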

A498 = assay: Cytotoxicity against human A498 cells assessed as cell growth at 10 uM; conditions: read-out: Activity
Outline: (§2)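 Single-dose NCI-60 screen at 10 µM. Cells were grown in RPMI 1640 with 5% FBS and 2 mM L-glutamine, then treated for 48 h at 37 °C. Protein was measured by SRB staining with absorbance at 515 nm. Percentage growth was recorded, and inhibition percentage was calculated as 100 minus growth percentage.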

T47D [3] = assay: Cytotoxicity against human T47D cells assessed as cell growth at 10 uM; conditions: read-out: Activity
Outline: (§3)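 NCI-60 screen: cells grown in RPMI 1640 with 5% FBS and 2 mM L-glutamine, plated at 5000–40,000 cells/well according to doubling time, and preincubated 24 h at 37 °C, 5% CO2. The single 10 µM dose (DMSO stock) was added, then incubated 48 h. Cells were TCA-fixed and stained with 0.4% SRB, read at 515 nm, and growth % calculated against time-zero and control plates.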

MDA-MB-468 = assay: Cytotoxicity against human MDA-MB-468 cells assessed as cell growth at 10 uM; conditions: read-out: Activity; outline: as §3
HL-60(TB) = assay: Cytotoxicity against human HL-60(TB) cells assessed as cell growth at 0.001 uM after 48 hrs by sulforhodamine B assay; conditions: HL-60, 48 h, read-out: Activity
Outline: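 NCI 60-cell panel. Cells are grown in RPMI 1640 with 5% FBS and 2 mM L-glutamine, seeded at 5000–40,000 cells/well according to doubling time, and preincubated 24 h. Time-zero plates are TCA-fixed. Compound from DMSO stock is given at five 10-fold or 1/2-log concentrations for 48 h at 37 °C, 5% CO2. Suspension cells are fixed with 80% TCA (final 16%) and SRB-stained, with absorbance at 515 nm. Percent growth is derived from Tz, control and test readings.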

HCT-15 = assay: Cytotoxicity against human HCT15 cells assessed as cell growth at 1 uM after 48 hrs by sulforhodamine B assay; conditions: HCT-15, 48 h, read-out: Activity
U-251 [4] = assay: Cytotoxicity against human U251 cells assessed as cell growth at 1 uM after 48 hrs by sulforhodamine B assay; conditions: U-251, 48 h, read-out: Activity
EKVX [5] = assay: Cytotoxicity against human EKVX cells assessed as cell growth at 0.01 uM after 48 hrs by sulforhodamine B assay; conditions: read-out: Activity
SF-268 = assay: Cytotoxicity against human SF268 cells assessed as cell growth at 0.001 uM after 48 hrs by sulforhodamine B assay; conditions: SF-268, 48 h, read-out: Activity
U-251 [6] = assay: Cytotoxicity against human U251 cells assessed as cell growth at 0.001 uM after 48 hrs by sulforhodamine B assay; conditions: U-251, 48 h, read-out: Activity
786-0 = assay: Cytotoxicity against human 786-0 cells assessed as cell growth at 0.001 uM after 48 hrs by sulforhodamine B assay; conditions: 786-0, 48 h, read-out: Activity; outline: as §1
SN12C = assay: Cytotoxicity against human SN12C cells assessed as cell growth at 0.001 uM after 48 hrs by sulforhodamine B assay; conditions: read-out: Activity
EKVX [7] = assay: Growth inhibition of human EKVX cells after 48 hrs by sulforhodamine B assay; conditions: for CC50: read-out: LC50 (the source's name)
Outline: (§4)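 NCI five-dose SRB assay in RPMI 1640 with 5% FBS and 2 mM L-glutamine. Cells were preincubated 24 h, then exposed 48 h at 37 °C to five concentrations (10-fold or half-log serial dilutions from DMSO stocks). TCA fixation, SRB staining, and absorbance at 515 nm followed. IC50 was taken where [(Ti−Tz)/(C−Tz)]×100 = 50, with Tz as time-zero cell density.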

KM12 [8] = assay: Growth inhibition of human KM12 cells after 48 hrs by sulforhodamine B assay; conditions: KM12, 48 h; for CC50: read-out: LC50 (the source's name)
Outline: (§5)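 NCI 60-cell screen, five-dose mode. Cells grown in RPMI 1640 with 5% FBS and 2 mM L-glutamine and plated at 5000-40,000 cells/well according to doubling time. After 24 h preincubation, a Tz plate was TCA-fixed. Five concentrations (10-fold or 1/2 log dilutions) were applied for 48 h at 37 °C. SRB staining read at 515 nm. IC50 taken from [(Ti-Tz)/(C-Tz)]×100 = 50.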

IGROV-1 = assay: Growth inhibition of human IGROV1 cells after 48 hrs by sulforhodamine B assay; conditions: IGROV-1, 48 h; for CC50: read-out: LC50 (the source's name); outline: as §5
CCRF-CEM = assay: Cytotoxicity against human CCRF-CEM cells assessed as cell growth at 100 nM after 48 hrs by sulforhodamine B assay; conditions: read-out: Activity; outline: as §1
ACHN [9] = assay: Growth inhibition of human ACHN cells after 48 hrs by sulforhodamine B assay; outline: as §4
T47D [10] = assay: Growth inhibition of human T47D cells after 48 hrs by sulforhodamine B assay; outline: as §5
UACC-62 = assay: Cytotoxicity against human UACC62 cells assessed as cell growth at 1 uM after 48 hrs by sulforhodamine B assay; conditions: UACC-62, 48 h, read-out: Activity
HT-29 = assay: Cytotoxicity against human HT-29 cells assessed as cell growth at 10 uM; conditions: read-out: Activity; outline: as §2
MDA-MB-435 = assay: Cytotoxicity against human MDA-MB-435 cells assessed as cell growth at 10 uM after 48 hrs by sulforhodamine B assay; conditions: MDA-MB-435, 48 h, read-out: Activity
DU-145 = assay: Cytotoxicity against human DU145 cells assessed as cell growth at 10 uM after 48 hrs by sulforhodamine B assay; conditions: DU-145, 48 h, read-out: Activity

SMILES	growth at 0.1 µM (KM12 [1]) [%]	growth at 0.1 µM (SF-539) [%]	growth at 0.1 µM (SK-MEL-5) [%]	growth at 0.1 µM (OVCAR-3) [%]	growth at 0.1 µM (ACHN [2]) [%]	growth at 10 µM (A498) [%]	growth at 10 µM (T47D [3]) [%]	growth at 10 µM (MDA-MB-468) [%]	growth at 0.001 µM (HL-60(TB)) [%]	growth at 1 µM (HCT-15) [%]	growth at 1 µM (U-251 [4]) [%]	growth at 0.01 µM (EKVX [5]) [%]	growth at 0.001 µM (SF-268) [%]	growth at 0.001 µM (U-251 [6]) [%]	growth at 0.001 µM (786-0) [%]	growth at 0.001 µM (SN12C) [%]	GI50 (EKVX [7]) [µM]	TGI (EKVX [7]) [µM]	CC50 (EKVX [7]) [µM]	GI50 (KM12 [8]) [µM]	also measured
COc1cc(C)cc(-c2nn(CC#N)cc2-c2ccnc(-c3ccc(N(C)C)cc3)c2)c1	10	-31	-22	-51	29	4.2	39	-48.4	97	-1	-5	89	103	94	101	100	0.696	> 10	> 100	0.31	TGI (KM12 [8]): 1.62 µM; CC50 (KM12 [8]): 25.5 µM; GI50 (IGROV-1): 0.402 µM; TGI (IGROV-1): 30.1 µM; CC50 (IGROV-1): > 100 µM; growth at 0.1 µM (CCRF-CEM): 24%; GI50 (ACHN [9]): 0.499 µM; LC50 (concentration giving 50% net cell kill) (ACHN [9]): > 100 µM; TGI (ACHN [9]): 12.4 µM; GI50 (T47D [10]): 0.475 µM; LC50 (T47D [10]): > 100 µM; TGI (T47D [10]): 17.3 µM; growth at 1 µM (UACC-62): 12%; growth at 10 µM (HT-29): -7.04%; growth at 10 µM (MDA-MB-435): -2%; growth at 10 µM (DU-145): -48%
COc1cc(C)cc(-c2nn(CC#N)cc2-c2ccc(-c3cccc(C(C)=O)c3)nc2)c1	75	78	65	66	93	19.7	11.6	-30.5	94	12	6	99	99	98	97	92	3.98	50.7	> 100	2.23	TGI (KM12 [8]): 13.9 µM; CC50 (KM12 [8]): > 100 µM; GI50 (IGROV-1): 2.73 µM; TGI (IGROV-1): 10.4 µM; CC50 (IGROV-1): > 100 µM; growth at 0.1 µM (CCRF-CEM): 77%; GI50 (ACHN [9]): 4.19 µM; LC50 (concentration giving 50% net cell kill) (ACHN [9]): > 100 µM; TGI (ACHN [9]): > 100 µM; GI50 (T47D [10]): 2.23 µM; LC50 (T47D [10]): > 100 µM; TGI (T47D [10]): 8.23 µM; growth at 1 µM (UACC-62): 38%; growth at 10 µM (HT-29): 3.66%; growth at 10 µM (MDA-MB-435): -22%; growth at 10 µM (DU-145): -48%
Cc1cc(O)cc(-c2nn(CC#N)cc2-c2ccnc(-c3ccc(Oc4ccccc4)cc3)c2)c1	85	92	94	93	95	93.9	14.2	6.32	96	-34	-97	94	88	97	98	94	2.16	8.95	> 100	1.92	TGI (KM12 [8]): 4.87 µM; CC50 (KM12 [8]): 15.3 µM; GI50 (IGROV-1): 1.74 µM; TGI (IGROV-1): 3.75 µM; CC50 (IGROV-1): 8.07 µM; growth at 0.1 µM (CCRF-CEM): 86%; GI50 (ACHN [9]): 2.84 µM; LC50 (concentration giving 50% net cell kill) (ACHN [9]): 33.8 µM; TGI (ACHN [9]): 9.14 µM; GI50 (T47D [10]): 2.04 µM; LC50 (T47D [10]): 39.1 µM; TGI (T47D [10]): 5.81 µM; growth at 1 µM (UACC-62): 33%; growth at 10 µM (HT-29): 0.27%; growth at 10 µM (MDA-MB-435): -59%; growth at 10 µM (DU-145): -100%
